High-throughput results from PubChem.
RORa activator = RORA (human) activation | CHO-K1 Gal4-RORA LBD luciferase reporter, luminescence; percent increase over mock-subtracted basal signal | activation, % at 10 µM | 65,000 compounds, 1.5% hits;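 active = activation above the mean of all tested compounds plus 3 SD, cut at about 49% in these data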;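 also: 0% = DMSO-treated RORA cells and 100% = added signal equal to DMSO minus mock-transfected cells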
JNK3 blocker = inhibitors of human JNK3 kinase; P53779; purified JNK3 kinase activity, HTS; inhibition, % at 8 µM; 60,000 compounds, 0.61% hits; AID 746; in the data active = inhibition above about 17%;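 also: 0% = DMSO and 100% = reference inhibitor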
Calb biofilm kill = kills Candida albicans biofilms; C. albicans biofilm + clotrimazole, Alamar Blue; inhibition, % at 6 µM; 85,000 compounds, 0.14% hits; AID 834;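 active = inhibition above 20%; inactive = inhibition below 20%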;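 also: preformed 24 hr biofilms exposed to compound for 48 hr; 0% = biofilm without compound and 100% = blank killed by clotrimazole plus chlorhexidine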
SF1 activator = activates the human nuclear receptor SF-1 | Q13285 | 65,000 compounds, 1.9% hits | CHO-K1 Gal4-SF-1 LBD luciferase reporter; % increase over DMSO SF-1-specific signal | activation, % at 10 µM;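 active = activation above the mean activation of all tested compounds plus 3 SD, cut at about 50% in these data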
Target sequence (Q13285 whole entry, looked up, the tested form may be a part): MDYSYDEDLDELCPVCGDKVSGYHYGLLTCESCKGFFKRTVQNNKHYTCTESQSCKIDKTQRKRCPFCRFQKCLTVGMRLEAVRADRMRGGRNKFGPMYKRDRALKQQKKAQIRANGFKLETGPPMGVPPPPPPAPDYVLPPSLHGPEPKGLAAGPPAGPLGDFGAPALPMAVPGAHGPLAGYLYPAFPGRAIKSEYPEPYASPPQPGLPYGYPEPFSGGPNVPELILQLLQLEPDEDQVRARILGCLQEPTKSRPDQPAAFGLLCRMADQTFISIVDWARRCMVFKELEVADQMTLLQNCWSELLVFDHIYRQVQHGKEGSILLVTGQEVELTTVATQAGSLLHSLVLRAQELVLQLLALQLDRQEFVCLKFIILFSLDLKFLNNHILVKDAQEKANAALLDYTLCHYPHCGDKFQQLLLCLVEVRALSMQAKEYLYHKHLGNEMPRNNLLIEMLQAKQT
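Material: Transient Gal4-SF-1 LBD reporter, CHO-K1 | Input: 4,000 cells/well | Dosing: One dose, 10 µM compound, 1% DMSO | Incubation: 20 h compound treatment, 37 °C | Detection: SteadyLite luciferase luminescence | Evaluation: Percent activation relative to DMSO median and mock-transfected background | Benchmarks: DMSO-treated SF-1-transfected cells as negative, DMSO-treated mock-transfected cells lacking SF-1 as background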
Numbers without * were called inactive; x = no result shown. Sampled rows, rich in hits. Any-hit rate of the full collection: about 2.3%.

SMILES	RORa activator	JNK3 blocker	Calb biofilm kill	SF1 activator
CC(C)(C)c1ccc(OCc2nc(-c3ccccn3)no2)c(Br)c1	67*	1	9	71*
CCOC(=O)c1sc(-c2ccccc2)cc1N	49*	5	-2	52*
CCC(C)C(NS(=O)(=O)c1ccc(C)cc1)C(=O)NCCN1CCOCC1 (stereo not given)	-11	3	x	12
CCN(CC)S(=O)(=O)c1cccc(-c2nc3n(n2)Cc2ccccc2-3)c1	46	9	9	61*
c1ccc2nc3c(nc2c1)[nH]c1ccccc13	50*	55*	5	81*
CC(=O)c1oc2ccccc2c1N	-8	-3	4	11
O=C(OCC(=O)c1c[nH]c2ccccc12)C1=COCCO1	55*	4	-2	109*
CCN1CCN(Cc2ccc(NC(=O)Nc3ccccc3OC)cc2)CC1	49*	-5	4	29
O=C(COc1ccc(Cl)cc1)Nc1ccc(Cl)cn1	13	-1	5	-2
O=S(=O)(Cc1ccccc1)c1cnc2ccccc2n1	x	x	1	x
CCOC(=O)C1=C(C)N=C2SC(CC)C(=O)N2C1c1ccc(OC(C)=O)c(OCC)c1 (stereo not given)	-4	x	x	12
Cc1ccc(-n2c(C)cc(C(=O)COC(=O)c3c(C)noc3C)c2C)cc1	2	6	7	79*
CCOc1ccc(N=CC2=C(O)CC(C)(C)CC2=O)cc1	15	-8	10	68*
c1ccc2cc(OCc3nc4ccccc4[nH]3)ccc2c1	x	x	7	x
CC1(C)NC(=O)N(CCCOc2ccc(Br)cc2Cl)C1=O	19	-6	3	65*
CCOC(=O)c1cc(-c2ccccc2)sc1N	28	2	7	31
CC(=O)NC(=O)COC(=O)/C=C/c1c(C)nn(Cc2c(Cl)cccc2Cl)c1Cl	x	x	3	x
CCc1nnc(NC(=O)c2cc3c(s2)CCCCC3)s1	34	x	4	74*
O=C(Nc1ccc(-c2nc3ccc(NC(=O)c4cccs4)cc3[nH]2)cc1)c1cccs1	x	x	1	x
c1ccc(CSc2nnc(-c3c[nH]c4ccccc34)o2)cc1	80*	5	0	46
CC(c1nnc(SCC(=O)N2CC(=O)Nc3ccccc32)n1Cc1ccccc1)N(C)C (stereo not given)	x	x	4	x
O=C(Nc1ccc2c(c1)ncn2-c1ccccc1)c1ccco1	52*	-5	1	28
CCOC(=O)c1sc(NS(=O)(=O)c2ccccc2Cl)nc1C	x	x	2	x
Cc1cnc(NC(=O)c2ccco2)s1	71*	x	2	53*
C=CCn1cnc2scc(-c3ccc(C)cc3)c2c1=O	x	x	5	x
SMILES	RORa activator	JNK3 blocker	Calb biofilm kill	SF1 activator
CC(=O)N1CCc2cc(S(=O)(=O)CCC(=O)Nc3c(C)n(C)n(-c4ccccc4)c3=O)ccc21	-3	3	5	17
O=C(O)CCC(=O)N1CCN(c2nc3ccccc3s2)CC1	6	-7	8	-9
O=C1CC(c2cccs2)Sc2nc3ccccc3n21 (stereo not given)	23	2	7	80*
C/C(N)=C(/C#N)C(=O)CSc1nc2ccc(C)cc2[nH]1	26	1	-5	77*
Cc1nn(-c2nc3ccccc3s2)c(C)c1Oc1ccccc1O	66*	5	-1	58*
O=C(C(Cc1ccccc1)n1cccc1)N1CCCCCC1 (stereo not given)	3	2	21*	11
O=C(Cc1ccccc1F)Nc1nc(-c2cccs2)cs1	10	1	4	46
O=C(Nc1ccc2c(c1)OCCO2)c1c(F)cccc1F	47	-1	3	56*
Cc1ccc(-c2cc(C(=O)N3CCCC3)no2)cc1	-51	-4	0	-51
CCc1nnc(NC(=O)CSc2nc3c(cc2C#N)CCC3)s1	7	7	5	75*
CC(C)CC(=O)Nc1cccc(C(=O)Nc2ccccc2C(=O)O)c1	x	x	1	x
CCc1cccc(CC)c1NC(=O)CN1CC(C)SC1=NC1CCCCC1 (stereo not given)	x	x	1	x
Cc1ccc(-n2nnnc2SCc2ccccn2)cc1C	x	x	2	x
CCOC(=O)c1ccc(NC(=O)C2CCCO2)cc1 (stereo not given)	12	0	3	64*
O=C(Nc1ccc2c(c1)OCO2)c1c(Cl)nc2sccn12	48	x	1	66*
CC1CCCN(C(c2cccs2)c2nnnn2Cc2ccccc2)C1 (stereo not given)	x	x	-2	x
CCOc1ccc(C(C)NC(=O)Nc2ccccc2C(=O)OC)cc1 (stereo not given)	x	x	0	x
CCOc1ccc(NS(=O)(=O)c2ccc(NS(C)(=O)=O)cc2)cc1	-21	-2	4	-13
CCOC(=O)c1sc(NC(=O)CSc2nc(-c3ccco3)cc(C(F)(F)F)n2)c(C(=O)OC(C)C)c1C	x	x	3	x
COc1ccc(NC(=O)C2CCCN(S(=O)(=O)c3ccc4c(c3)oc(=O)n4C)C2)c(OC)c1 (stereo not given)	x	x	5	x
COc1ccccc1-c1nc2n(n1)C(c1ccc(Cl)cc1)C(C(N)=O)=C(C)N2 (stereo not given)	-16	-9	4	-11
CC(C)CNS(=O)(=O)c1ccc(C(=O)Nc2ccc3c(c2)OCCO3)cc1	73*	-3	x	9
CC1(C)CC(=O)C(C=Nc2ccc3[nH]ncc3c2)=C(O)C1	18	1	4	79*
COc1ccccc1CC(=O)Nc1ccc(-c2noc(COc3cccc(C)c3C)n2)cc1	x	x	11	x
COC(=O)c1ccccc1NC(=O)CSc1nnnn1C1CCCCC1	-3	6	0	1
SMILES	RORa activator	JNK3 blocker	Calb biofilm kill	SF1 activator
CCOc1ccc(NC(=O)CSc2nnc(CCNC(=O)c3ccc(OC)cc3)n2C)cc1	x	x	4	x
COc1ccccc1N1CCN(c2ccc(-c3ccccc3)nn2)CC1	-32	x	3	-12
COc1ccc(-n2ncc3c(NCCN4CCOCC4)ncnc32)cc1	x	x	14	x
CC1(C)CC(=O)C(C=Nc2ccc3cn[nH]c3c2)=C(O)C1	-11	2	6	24
CC(=O)Nc1ccc(OCC(O)Cn2nc(C)c(Br)c2C)cc1 (stereo not given)	x	x	-1	x
O=C1N(CCCN2C(=O)C3(OCCO3)c3ccccc32)c2ccccc2C12OCCO2	53*	2	6	-15
COc1ccc(-c2nnc(-c3ccc(Br)o3)o2)cc1OC	-4	25*	6	6
COc1ccc2nc(NC(=O)c3cccc(OCc4c(C)noc4C)c3)sc2c1	86*	3	-3	36
Cc1cc2nn(-c3ccccc3)nc2cc1NC(=O)c1cccs1	95*	0	-6	38
CCn1cnc2cc(NCc3ccc(C)cc3)ccc21	44	-2	7	50*
CN(CCOC(=O)c1ccco1)Cc1ccccc1	x	x	70*	x
COc1ccc(OCC(O)COc2ccc(C(=O)O)cc2)cc1 (stereo not given)	17	5	-6	11
Cc1ccc(C(=O)N2CCN(c3ccc(NC(=O)c4ccc(Br)o4)cc3)CC2)cc1	x	x	-2	x
COC(=O)c1ccc2c(=O)n(CCC3=CCCCC3)c(SCC(=O)N3CCCC3)nc2c1	17	x	8	-6
CSc1cccc(NC(=O)CN(c2cccc(C)c2)S(C)(=O)=O)c1	x	x	-2	x
CN1C(=O)CS(=O)c2ccc(C(=O)NCCC3=CCCCC3)cc21 (stereo not given)	13	1	21*	-22
